Article PMC5034155 (Journal of medicinal chemistry, 2016)
Values belong to the compound of their own block, whether it stands above or below them.

Legend:
PB1(5) bromodomain = PB1(5) bromodomain (Homo sapiens, UniProt Q86U86); assay: DSF thermal shift, PB1; assay type: binding; settings: fragment screen against PB1(5); confirmed by ITC
[1] = Chemical stability in cell media; assay type: physicochemical; settings: after one week in cell media at 37°C
SMARCA4 = SMARCA4 (Homo sapiens, UniProt P51532); assay: SMARCA4 FRAP assay; assay type: cell-based
Chain of SMARCA4 (P51532 whole entry): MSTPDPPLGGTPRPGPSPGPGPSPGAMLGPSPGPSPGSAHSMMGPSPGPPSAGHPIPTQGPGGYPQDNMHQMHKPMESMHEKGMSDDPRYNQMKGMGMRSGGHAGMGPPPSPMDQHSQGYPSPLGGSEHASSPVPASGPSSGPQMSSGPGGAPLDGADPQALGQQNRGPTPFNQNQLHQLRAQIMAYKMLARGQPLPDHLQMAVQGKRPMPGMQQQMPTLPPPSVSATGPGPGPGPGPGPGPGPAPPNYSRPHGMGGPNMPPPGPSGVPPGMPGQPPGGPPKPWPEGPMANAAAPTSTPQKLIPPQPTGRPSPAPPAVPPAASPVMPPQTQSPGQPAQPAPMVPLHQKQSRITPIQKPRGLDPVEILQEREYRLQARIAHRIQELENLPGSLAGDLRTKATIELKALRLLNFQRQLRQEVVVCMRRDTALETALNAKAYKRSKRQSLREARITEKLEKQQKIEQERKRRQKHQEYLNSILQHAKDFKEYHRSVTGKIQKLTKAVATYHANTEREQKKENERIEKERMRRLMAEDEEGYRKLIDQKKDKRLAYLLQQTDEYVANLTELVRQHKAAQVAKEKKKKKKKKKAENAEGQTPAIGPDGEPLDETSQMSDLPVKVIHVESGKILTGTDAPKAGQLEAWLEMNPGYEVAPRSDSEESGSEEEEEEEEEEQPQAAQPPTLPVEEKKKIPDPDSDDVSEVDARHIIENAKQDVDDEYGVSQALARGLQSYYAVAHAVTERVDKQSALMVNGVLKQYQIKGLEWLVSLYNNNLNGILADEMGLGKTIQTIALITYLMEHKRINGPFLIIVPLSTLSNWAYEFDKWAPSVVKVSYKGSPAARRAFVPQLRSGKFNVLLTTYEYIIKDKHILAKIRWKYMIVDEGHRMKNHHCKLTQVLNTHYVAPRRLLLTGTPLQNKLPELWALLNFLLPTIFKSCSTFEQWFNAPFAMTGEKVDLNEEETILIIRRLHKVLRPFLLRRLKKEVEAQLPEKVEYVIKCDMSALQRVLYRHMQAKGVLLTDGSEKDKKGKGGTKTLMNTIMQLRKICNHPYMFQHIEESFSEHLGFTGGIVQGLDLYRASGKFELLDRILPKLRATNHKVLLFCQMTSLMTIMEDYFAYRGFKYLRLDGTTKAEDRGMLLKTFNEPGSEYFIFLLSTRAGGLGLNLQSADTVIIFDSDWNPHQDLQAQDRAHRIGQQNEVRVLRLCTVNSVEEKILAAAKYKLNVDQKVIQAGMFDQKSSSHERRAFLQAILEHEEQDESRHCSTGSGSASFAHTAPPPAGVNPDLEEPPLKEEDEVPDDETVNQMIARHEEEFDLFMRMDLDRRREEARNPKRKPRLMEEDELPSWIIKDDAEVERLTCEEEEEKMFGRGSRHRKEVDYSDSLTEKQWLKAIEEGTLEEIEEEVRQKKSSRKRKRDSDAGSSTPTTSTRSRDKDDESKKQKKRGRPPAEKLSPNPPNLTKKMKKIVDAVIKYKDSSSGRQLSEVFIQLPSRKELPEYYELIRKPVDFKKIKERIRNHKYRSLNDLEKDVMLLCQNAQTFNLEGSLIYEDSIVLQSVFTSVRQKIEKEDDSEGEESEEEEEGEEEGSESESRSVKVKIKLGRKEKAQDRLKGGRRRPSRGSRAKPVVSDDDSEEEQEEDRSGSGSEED
Outline: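 Run like the SMARCA2 FRAP: U2OS cells treated with the HDAC inhibitor SAHA to induce hyperacetylation, transfected with a GFP-tagged bromodomain construct, and exposed to test compound. Chromatin displacement is read as the fluorescence recovery half-time after photobleaching.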

[2] = test system: clear cell renal cell carcinoma cell lines (786-O and Rcc4); assay: ccRCC cell line proliferation; assay type: cell-based; settings: 786-O (wild type PB1) and Rcc4 (PB1 downregulation)
[3] = test system: C2C12 and C3H10T1/2 cells; assay: MTT cell viability assay; assay type: cell-based; settings: up to 50 μM dose, 72 hours
[4] = test system: C3H10T1/2 mesenchymal cells; assay: Adipocyte differentiation; assay type: cell-based; settings: 20 μM
Family VIII bromodomains = assay: Isothermal Titration Calorimetry, Family VIII bromodomains; assay type: binding
[5] = test system: non-family VIII bromodomains; assay: Tm shift panel of 40 bromodomain proteins; assay type: binding
[6] = test system: non-family VIII bromodomains; assay: BROMOscan profiling from DiscoveRx; assay type: binding
GFP-SMARCA2 in U2OS = GFP-SMARCA2 in U2OS (Homo sapiens, UniProt P51531); assay: SMARCA2 FRAP assay; assay type: cell-based; settings: U2OS treated with SAHA
Chain of GFP-SMARCA2 in U2OS (P51531 1-1572 isoform P51531-2): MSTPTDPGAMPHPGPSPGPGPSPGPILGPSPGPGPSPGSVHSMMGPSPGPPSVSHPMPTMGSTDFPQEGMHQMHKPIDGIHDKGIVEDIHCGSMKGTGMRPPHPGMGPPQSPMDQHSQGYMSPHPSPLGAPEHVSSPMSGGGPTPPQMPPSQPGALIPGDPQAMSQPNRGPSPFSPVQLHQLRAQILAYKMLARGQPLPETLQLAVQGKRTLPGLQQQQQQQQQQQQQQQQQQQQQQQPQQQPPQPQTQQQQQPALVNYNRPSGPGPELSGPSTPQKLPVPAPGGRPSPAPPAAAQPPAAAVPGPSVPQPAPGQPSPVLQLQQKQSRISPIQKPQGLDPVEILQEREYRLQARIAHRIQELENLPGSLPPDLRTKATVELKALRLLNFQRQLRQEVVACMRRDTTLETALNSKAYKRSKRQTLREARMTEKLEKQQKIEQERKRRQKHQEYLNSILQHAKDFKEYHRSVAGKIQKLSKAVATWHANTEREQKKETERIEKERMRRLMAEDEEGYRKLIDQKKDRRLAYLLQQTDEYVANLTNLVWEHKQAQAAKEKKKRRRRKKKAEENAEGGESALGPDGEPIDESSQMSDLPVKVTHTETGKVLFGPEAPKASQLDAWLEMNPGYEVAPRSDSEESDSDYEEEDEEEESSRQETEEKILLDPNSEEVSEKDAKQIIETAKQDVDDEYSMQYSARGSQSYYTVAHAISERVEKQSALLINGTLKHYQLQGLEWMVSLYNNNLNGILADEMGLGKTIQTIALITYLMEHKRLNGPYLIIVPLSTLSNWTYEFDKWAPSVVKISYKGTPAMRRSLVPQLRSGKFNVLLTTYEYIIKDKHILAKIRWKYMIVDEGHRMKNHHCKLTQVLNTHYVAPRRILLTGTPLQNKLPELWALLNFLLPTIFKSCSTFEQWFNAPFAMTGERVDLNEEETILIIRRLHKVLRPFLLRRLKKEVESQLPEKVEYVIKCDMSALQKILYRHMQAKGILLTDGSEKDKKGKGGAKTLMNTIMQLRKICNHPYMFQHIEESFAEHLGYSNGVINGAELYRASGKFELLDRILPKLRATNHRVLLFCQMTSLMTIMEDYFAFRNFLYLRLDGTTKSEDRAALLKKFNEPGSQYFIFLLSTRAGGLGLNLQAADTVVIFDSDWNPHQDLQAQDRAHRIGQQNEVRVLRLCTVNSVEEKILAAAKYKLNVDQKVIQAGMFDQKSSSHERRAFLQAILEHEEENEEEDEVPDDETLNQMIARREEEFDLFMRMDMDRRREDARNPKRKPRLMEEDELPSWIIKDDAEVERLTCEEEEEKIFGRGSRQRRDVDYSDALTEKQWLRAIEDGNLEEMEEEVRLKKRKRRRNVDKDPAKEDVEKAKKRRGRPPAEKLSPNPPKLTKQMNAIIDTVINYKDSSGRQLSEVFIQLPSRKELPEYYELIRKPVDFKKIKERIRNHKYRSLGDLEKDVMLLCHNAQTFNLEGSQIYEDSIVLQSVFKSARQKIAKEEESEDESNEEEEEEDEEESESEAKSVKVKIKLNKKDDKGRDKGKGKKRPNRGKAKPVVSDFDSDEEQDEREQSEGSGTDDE

GFP-PB1 = GFP-PB1 (Homo sapiens, UniProt Q86U86); assay: PB1 FRAP assay; assay type: cell-based; settings: SAHA treated
Chain of GFP-PB1 (Q86U86 whole entry): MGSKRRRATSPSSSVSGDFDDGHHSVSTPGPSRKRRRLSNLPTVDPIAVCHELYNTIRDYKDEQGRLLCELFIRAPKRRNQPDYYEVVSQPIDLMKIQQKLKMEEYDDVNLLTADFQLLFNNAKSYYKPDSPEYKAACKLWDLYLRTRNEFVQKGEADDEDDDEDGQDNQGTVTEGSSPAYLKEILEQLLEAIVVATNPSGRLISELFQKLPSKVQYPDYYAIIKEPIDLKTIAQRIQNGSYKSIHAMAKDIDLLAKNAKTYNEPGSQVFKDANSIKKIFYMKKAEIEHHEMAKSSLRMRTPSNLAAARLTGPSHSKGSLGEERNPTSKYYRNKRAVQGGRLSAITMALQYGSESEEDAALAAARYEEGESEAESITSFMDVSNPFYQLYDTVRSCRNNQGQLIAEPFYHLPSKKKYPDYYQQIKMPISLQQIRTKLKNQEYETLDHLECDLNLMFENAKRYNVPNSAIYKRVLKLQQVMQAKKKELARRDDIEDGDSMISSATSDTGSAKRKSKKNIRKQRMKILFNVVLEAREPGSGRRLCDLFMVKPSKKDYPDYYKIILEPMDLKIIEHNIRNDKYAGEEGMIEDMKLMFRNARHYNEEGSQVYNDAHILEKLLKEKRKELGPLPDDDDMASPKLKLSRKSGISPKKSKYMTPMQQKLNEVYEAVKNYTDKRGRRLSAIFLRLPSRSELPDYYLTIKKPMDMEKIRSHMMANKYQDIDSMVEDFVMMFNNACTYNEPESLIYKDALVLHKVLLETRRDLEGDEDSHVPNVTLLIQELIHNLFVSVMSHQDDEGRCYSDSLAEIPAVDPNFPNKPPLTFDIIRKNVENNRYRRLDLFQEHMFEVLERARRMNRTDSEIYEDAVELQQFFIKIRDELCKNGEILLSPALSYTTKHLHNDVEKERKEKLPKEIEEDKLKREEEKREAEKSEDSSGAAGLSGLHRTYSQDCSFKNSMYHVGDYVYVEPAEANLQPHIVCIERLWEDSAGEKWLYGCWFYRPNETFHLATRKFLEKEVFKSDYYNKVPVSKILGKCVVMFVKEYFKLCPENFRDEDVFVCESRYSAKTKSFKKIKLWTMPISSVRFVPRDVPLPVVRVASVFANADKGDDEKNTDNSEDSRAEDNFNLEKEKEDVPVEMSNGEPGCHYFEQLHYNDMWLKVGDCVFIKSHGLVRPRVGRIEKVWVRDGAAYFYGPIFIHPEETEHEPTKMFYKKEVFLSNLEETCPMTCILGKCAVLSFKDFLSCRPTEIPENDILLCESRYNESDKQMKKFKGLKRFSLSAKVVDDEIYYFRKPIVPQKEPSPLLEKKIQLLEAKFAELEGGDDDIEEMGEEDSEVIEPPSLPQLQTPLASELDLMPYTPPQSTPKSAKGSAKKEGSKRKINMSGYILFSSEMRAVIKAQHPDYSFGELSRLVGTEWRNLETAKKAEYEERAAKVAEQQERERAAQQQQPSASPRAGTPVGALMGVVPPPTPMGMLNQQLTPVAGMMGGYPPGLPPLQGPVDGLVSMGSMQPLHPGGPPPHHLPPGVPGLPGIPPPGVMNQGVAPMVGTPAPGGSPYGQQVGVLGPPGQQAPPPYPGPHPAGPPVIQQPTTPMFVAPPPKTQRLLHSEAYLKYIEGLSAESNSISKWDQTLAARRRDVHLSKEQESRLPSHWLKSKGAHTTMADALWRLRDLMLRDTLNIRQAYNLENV
Outline: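 GFP-tagged PB1 (wild type or N263A / N707F acetyl-lysine-site mutants) expressed by transfection in cells pretreated with SAHA (2.5 μM) to hyperacetylate chromatin. Test compound given at several doses. Read-out is the half-time (t½) of fluorescence recovery after photobleaching, averaged from individual recovery curves of at least 20 cells per group with SEM. p-values are relative to wild type with SAHA.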

Chain of PB1(5) bromodomain (Q86U86 653-763 limits assumed): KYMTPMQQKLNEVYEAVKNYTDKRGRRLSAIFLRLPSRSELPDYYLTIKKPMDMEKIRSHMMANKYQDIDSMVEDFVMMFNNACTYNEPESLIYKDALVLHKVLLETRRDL

- fragment screen hit quality (DSF) (PB1(5) bromodomain): weak, but highly ligand efficient hit
Compound: O=C(O)c1ccccc1O [Compound 1, salicylic acid]

Compound: O=C(/C=C/N1C[C@H]2C[C@@H]1CN2c1ccccn1)c1ccccc1O [Compound 16, (E)-1-(2-hydroxyphenyl)-3-((1R,4R)-5-(pyridin-2-yl)-2,5-diazabicyclo[2.2.1]heptan-2-yl)prop-2-en-1-one]
- compound recovered [1]: Greater than 90%
- SMARCA4 in cell target engagement (FRAP) (SMARCA4): confirmed
- effect on cell line proliferation [2]: did not show any effect
- cytotoxic effect (MTT cell viability) [3]: did not have significant cytotoxic effect
- inhibition of adipogenesis [4]: Near complete inhibition

Compound: O=C(/C=C/N1[C@H]2CC[C@@H]1c1ncnc(NC3CC3)c1C2)c1ccccc1O [Compound 17]
- binding to Family VIII bromodomains by ITC (Family VIII bromodomains): potent binder to most of the Family VIII bromodomains
- selectivity over non-family VIII bromodomains, Tm shift panel [5]: not active
- selectivity over non-family VIII bromodomains, BROMOscan [6]: not active
- FRAP half-recovery time (t1/2) of GFP-SMARCA2 (GFP-SMARCA2 in U2OS): accelerated FRAP half-recovery time (t1/2) significantly in a dose dependent manner
- displacement of GFP-PB1 from chromatin (FRAP) (GFP-PB1; 1 μM): able to displace PB1 from chromatin
- SMARCA4 in cell target engagement (FRAP) (SMARCA4): confirmed
- effect on cell line proliferation [2]: did not show any effect

- half-recovery time of GFP-PB1 (FRAP) (GFP-PB1): no effect
Compound: C#CCNc1ccnc(N2C[C@H]3C[C@@H]2CN3/C=C/C(=O)c2cccc(OC)c2O)n1 [Compound 18]
